ChEMBL document CHEMBL5625173, “Antimycobacterial pyridine carboxamides: From design to in vivo activity” (Eur J Med Chem, 2023)
pIC50: −log10 of the molar value. Converted amounts (≈) assume the structure as drawn. The source made the active and inactive calls. The rule behind the calls is not given here.

Assays:
[1] = test system: Mycobacterium tuberculosis; test: Antimycobacterial activity against Mycobacterium tuberculosis H37Rv by alamar blue staining based microplate analysis; type: functional
Method in brief: (§1)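 Microplate Alamar Blue assay. MIC values read at pH 6.6 (neutral). One acidic-pH test at pH 5.6 is footnoted separately.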

[2] = test system: Mycobacterium tuberculosis; test: Antimycobacterial activity against Mycobacterium tuberculosis H37Ra by alamar blue staining based microplate analysis; type: functional; method in brief: as §1
Mycobacterium kansasii = test: Antimycobacterial activity against Mycobacterium kansasii by alamar blue staining based microplate analysis; type: functional
Method in brief: (§2)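 Microplate Alamar Blue assay, one of six mycobacterial strains tested (Mtb H37Rv, Mtb H37Ra, M. kansasii, M. avium, M. smegmatis, M. aurum); value reported as MIC.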

Mycobacterium avium = test: Antimycobacterial activity against Mycobacterium avium by alamar blue staining based microplate analysis; type: functional; method in brief: as §1
[3] = test system: Mycolicibacterium smegmatis; test: Antimycobacterial activity against Mycobacterium smegmatis by alamar blue staining based microplate analysis; type: functional; method in brief: as §2
Mycolicibacterium aurum = test: Antimycobacterial activity against Mycobacterium aurum by alamar blue staining based microplate analysis; type: functional; method in brief: as §2
[4] = Cytotoxicity against human HepG2 cells assessed as inhibition of cell viability; type: toxicity, cell-based
[5] = Selectivity index, ratio of IC50 for cytotoxicity against human HepG2 cells to MIC for antimycobacterial activity against Mycobacterium tuberculosis H37Rv; type: toxicity, cell-based; settings: read-out: Selectivity Index
[6] = test system: Mycobacterium tuberculosis; test: Antimycobacterial activity against Mycobacterium tuberculosis IZAK by alamar blue staining based microplate analysis; type: functional
[7] = test system: Mycobacterium tuberculosis; test: Antimycobacterial activity against Mycobacterium tuberculosis MAT1 by alamar blue staining based microplate analysis; type: functional
[8] = Metabolic stability in human liver microsomes assessed as half life at 3 uM incubated for 45 mins by HPLC-MS analysis; type: ADME, Microsome
Method in brief: (§3)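 Ammonium salt or lactone, 3 μM, incubated with human liver microsomes at physiological pH; reactions stopped at 0, 5, 15, 30 and 45 min and analysed by HPLC-MS; k, t1/2 and intrinsic clearance calculated from the HPLC-MS records.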

[9] = Metabolic stability in human liver microsomes assessed as intrinsic clearance at 3 uM incubated for 45 mins by HPLC analysis; type: ADME, Microsome; settings: read-out: CLH; method in brief: as §3
[10] = Drug metabolism in human liver microsomes assessed as M1 metabolite formation at 90 uM incubated for 3 hrs; type: ADME, Microsome
Method in brief: (§4)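 Phase I metabolite identification: ammonium salt of the compound (for solubility) or its lactone, 90 μM, incubated with human liver microsomes for 3 h; metabolites detected by HPLC-MS, positive ion mode, by m/z.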

[11] = Drug metabolism in human liver microsomes assessed as M2 metabolite formation at 90 uM incubated for 3 hrs; type: ADME, Microsome; method in brief: as §4
[12] = Drug metabolism in human liver microsomes assessed as M3 metabolite formation at 90 uM incubated for 3 hrs; type: ADME, Microsome; method in brief: as §4
[13] = test system: Mycobacterium tuberculosis; test: Antimycobacterial activity against Mycobacterium tuberculosis H37Rv at 40 times MIC measured after 15 days in presence of methionine by alamar blue staining based microplate analysis; type: functional, organism-based; settings: time 15.0 day
[14] = test system: Mycobacterium tuberculosis; test: Antimycobacterial activity against Mycobacterium tuberculosis H37Rv infected in mouse assessed as reduction in colony formation in lungs at 50 mg/kg administered for 28 days; type: functional, organism-based; settings: time 28.0 day
Method in brief: (§5)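 Mice infected intranasally with Mtb H37Rv; infection allowed to develop four weeks. Then dosed for 28 days with sodium salt forms as water solution by gastric tube. Lung and spleen CFU determined and compared with untreated control group.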

[15] = test system: Mycobacterium tuberculosis; test: Antimycobacterial activity against Mycobacterium tuberculosis H37Rv infected in mouse assessed as reduction in colony formation in spleen at 50 mg/kg administered for 28 days; type: functional, organism-based; settings: time 28.0 day; method in brief: as §5
[16] = test system: Mycobacterium tuberculosis; test: Antimycobacterial activity against Mycobacterium tuberculosis H37Rv assessed as change in phospholipid production at 1.5 to 6 ug/ml incubated for 24 hrs in presence of 14C acetate by TLC analysis; type: functional, organism-based; settings: dose 1.5-6 µg/ml
Method in brief: (§6)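 Mtb H37Rv cultures exposed to 0, 1.5, 3 or 6 μg/ml compound or its sodium salt for 24 h. 14C acetate then added and cells grown a further 24 h. Lipids and mycolic acids extracted; fatty acids derivatized to methyl esters. Separated by TLC on standard or AgNO3-impregnated plates in Solvent IV and visualized by autoradiography.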

[17] = test system: Mycobacterium tuberculosis; test: Antimycobacterial activity against Mycobacterium tuberculosis H37Rv assessed as change in trehalose monomycolates production at 1.5 to 6 ug/ml incubated for 24 hrs in presence of 14C acetate by TLC analysis; type: functional, organism-based; settings: dose 1.5-6 µg/ml; method in brief: as §6
[18] = test system: Mycobacterium tuberculosis; test: Antimycobacterial activity against Mycobacterium tuberculosis H37Rv assessed as change in trehalose dimycolates production at 1.5 to 6 ug/ml incubated for 24 hrs in presence of 14C acetate by TLC analysis; type: functional, organism-based; settings: dose 1.5-6 µg/ml; method in brief: as §6
[19] = test system: Mycobacterium tuberculosis; test: Antimycobacterial activity against Mycobacterium tuberculosis H37Rv assessed as decreased synthesis of tri-acylglyerols at 1.5 to 6 ug/ml incubated for 24 hrs in presence of 14C acetate by TLC analysis; type: functional, organism-based; settings: dose 1.5-6 µg/ml; method in brief: as §6
[20] = test system: Mycobacterium tuberculosis; test: Antimycobacterial activity against Mycobacterium tuberculosis H37Rv assessed as decreased synthesis of methoxy-mycolic acid at 1.5 to 6 ug/ml incubated for 24 hrs in presence of 14C acetate by TLC analysis; type: functional, organism-based; settings: dose 1.5-6 µg/ml; method in brief: as §6
[21] = test system: Mycobacterium tuberculosis; test: Antimycobacterial activity against Mycobacterium tuberculosis H37Rv assessed as decreased synthesis of cyclopropyl-mycolic acid at 1.5 to 6 ug/ml incubated for 24 hrs in presence of 14C acetate by TLC analysis; type: functional, organism-based; settings: dose 1.5-6 µg/ml; method in brief: as §6
[22] = test system: Mycobacterium tuberculosis; test: Antimycobacterial activity against Mycobacterium tuberculosis H37Rv at 1 times MIC measured after 15 days in presence of methionine by alamar blue staining based microplate analysis; type: functional, organism-based; settings: time 15.0 day

O=C(Nc1ccc2c(c1)OCOC2=O)c1ccc2ccccc2n1 showed an MIC [1] of 1.56 µg/mL (≈ 4.87 µM), an MIC [2] of 1.98 µg/mL (≈ 6.18 µM) and an MIC (Mycobacterium kansasii) greater than 100 µg/mL. The MIC (Mycobacterium avium) was greater than 100 µg/mL, the MIC [3] was no less than 250 µg/mL and the MIC (Mycolicibacterium aurum) was no less than 250 µg/mL. It also gave a pIC50 [4] of less than 4.60, a selectivity ratio [5] greater than 5.1 and an MIC [6] of 50 µg/mL (≈ 156 µM). For the same molecule, the MIC [7] was 50 µg/mL (≈ 156 µM), the half-life at 3 µM [8] was 11 min and the microsomal CLint at 3 µM [9] was 122 µL/min/mg. The Drug metabolism [10] was “Metabolite_Detected”, the Drug metabolism [11] was “Metabolite_Detected” and the Drug metabolism [12] was “Metabolite_Detected”.
Molecule Nc1ccc(C(=O)O)c(O)c1 [AMINOSALICYLIC ACID] has an MIC [1] of 3.13 µg/mL (≈ 20.4 µM), an MIC [2] of 0.25 µg/mL (≈ 1.63 µM) and an MIC (Mycobacterium avium) of 3.13 µg/mL (≈ 20.4 µM). For the same molecule, the MIC [3] was 500 µg/mL (≈ 3270 µM), the MIC (Mycolicibacterium aurum) was 250 µg/mL (≈ 1630 µM) and the pIC50 [4] was less than 2.90. For the same molecule, the selectivity ratio [5] was 62.1 and the Activity [13] was “inactive”.
With O=C(Nc1ccc(C(=O)O)c(O)c1)c1ccc2ccccc2n1 the Activity [14] was “inactive”, the Activity [15] was “Active” and the Activity [16] was “inactive”. The Activity [17] was “inactive”, the Activity [18] was “inactive” and the Activity [19] was “Active”. For the same molecule, the Activity [20] was “Active”, the Activity [21] was “Active” and the Activity [22] was “inactive”.
